Assay results published in PMC12988600 (AAPS PharmSciTech, 2019).
Converted amounts (≈) assume the structure as drawn.

Columns and labels:
[1] = Saturation solubility of ERL batches in water; assay type: physicochemical
[2] = In vitro dissolution, USP apparatus II; assay type: physicochemical; conditions: within 5 min
Summary of the method: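 USP II paddle dissolution at 37 ± 0.5°C and 75 rpm in 500 ml of 0.1 N HCl, FaSSIF or FeSSIF. Plain drug or liquisolid formulation was added at 50 mg drug-equivalent. Aliquots were taken at […], with the medium replaced each time. Samples were centrifuged at 10,000 rpm for 10 min and the supernatant was quantified by HPLC-DAD at 246 nm.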

[3] = system: ERL-resistant HCC827 cells; assay: In vitro cytotoxicity, crystal violet; assay type: cell-based; conditions: 48 h
[4] = human; cited from earlier work
[5] = system: HCC 827/ERL cells; assay: Annexin V-FITC apoptosis assay, flow cytometry; assay type: cell-based; conditions: HCC827/ERL cells, 48 h, VA 0.5 mM where present

Row | solubility at 24 h [1] | % drug dissolved ([2]; FaSSIF) | % drug dissolved ([2]; FeSSIF) | Structure (SMILES) | % cell killing ([3]; 25 μM (highest concentration)) | Absorbed after oral administration [4] | Cell killing ([3]; 0.5 mM) | Apoptotic cells [5]
1 | 0.7 µg/mL (≈ 1.78 µM) | 1.1% | 13% | C#Cc1cccc(Nc2ncnc3cc(OCCOC)c(OCCOC)cc23)c1 [ERL, Erlotinib] | < 15% | about 60% | – | –
2 | – | – | – | CCCC(CCC)C(=O)O [VA, 2-propylpentanoic acid] | – | – | did not show significant cell killing | poor apoptotic effect
